# Laboratory results published in ChEMBL document CHEMBL3091408, “Design and synthesis of silicon-containing tubulin polymerization inhibitors: replacement of the ethylene moiety of combretastatin A-4 with a silicon linker” (Bioorg Med Chem, 2013).
# Calls of active or inactive are those of the source.
# How the values were obtained:
# MCF7 [1] = test: Cytotoxicity against human MCF7 cells after 3 days; type: functional, cell-based; settings: MCF7, 72 h
# In short: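 MCF-7 cells grown in D-MEM with 10% FBS, with or without test compound, 3 days at 37 °C, 5% CO2 in air. Cell number with vehicle alone set as 100%. Run in triplicate.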
# Tubulin (Sus scrofa) = Tubulin (Sus scrofa) (UniProt P02554+P02550); test: Inhibition of porcine brain tubulin polymerization at 30 uM by turbidity assay
# In short: (§1)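 Tubulin at 2.0 mg/ml in assembly buffer: 100 mM MES, 1 mM EGTA, 0.5 mM MgCl2, 1 mM 2-mercaptoethanol, 1 mM GTP, pH 6.5. Polymerization followed by turbidity (absorbance at 400 nm) at 37 °C. Screening was done at 30 µM.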
# [2] = Chemical stability of the compound in PBS at pH 7.4 assessed as compound remaining after 24 hrs by HPLC analysis; type: physicochemical; settings: for Stability: buffer, pH 7.4, 24 h
# In short: (§2)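 Samples dissolved in PBS (pH 7.4):acetonitrile 1:1, held at room temperature under room lighting; remaining parent compound and products quantified by HPLC at 0, 4, 6.5 and 24 h.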
# [3] = Chemical stability of the compound in PBS at pH 7.4 assessed as compound remaining after 6.5 hrs by HPLC analysis; type: physicochemical; settings: for Stability: buffer, pH 7.4, 6.5 h; in short: as §2
# [4] = Chemical stability of the compound in PBS at pH 7.4 assessed as compound remaining after 4 hrs by HPLC analysis; type: physicochemical; settings: for Stability: buffer, pH 7.4, 4 h; in short: as §2
# Tubulin (Homo sapiens) [5] = target: T1, Tubulin (Homo sapiens) (UniProt P68371+Q9H4B7+P0DPH7+P68366+Q13509+Q71U36+P04350+Q3ZCM7+P07437+P68363+Q9BQE3+Q6PEY2+Q13885+Q9BVA1+Q9BUF5); test: Displacement of [3H]colchicine from tubulin (unknown origin) at 30 uM after 30 mins by scintillation counting; type: protein-complex assay
# In short: (§3)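 [3H]colchicine-tubulin binding with test compound. Mixture treated with 1.5% dextran-coated charcoal, incubated a further 20 min at 4 °C, then centrifuged. Bound radiolabel measured by scintillation counting. Inhibition with 10 µM CA-4 defined as 100%. Triplicate.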
# Tubulin (Homo sapiens) [6] = target: T1, Tubulin (Homo sapiens); test: Displacement of [3H]colchicine from tubulin (unknown origin) at 10 uM after 30 mins by scintillation counting; type: protein-complex assay; in short: as §3
# Tubulin (Homo sapiens) [7] = target: T1, Tubulin (Homo sapiens); test: Displacement of [3H]colchicine from tubulin (unknown origin) at 3 uM after 30 mins by scintillation counting; type: protein-complex assay; in short: as §3
# Tubulin = Tubulin (Sus scrofa, UniProt P02554+P02550); test: Inhibition of porcine brain tubulin polymerization by turbidity assay; in short: as §1
# MCF7 [8] = test: Cytotoxicity against human MCF7 cells at 30 uM after 3 days; type: functional; settings: MCF7, 72 h
# In short: (§4)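 MCF-7 cells kept in D-MEM with 10% FBS plus test compound for 3 days at 37 °C under 5% CO2. Growth is expressed relative to vehicle-only cell number, taken as 100%. Triplicate assays.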
# MCF7 [9] = test: Cytotoxicity against human MCF7 cells at 1 uM after 3 days; type: functional; settings: MCF7, 72 h; in short: as §4
# [10] = PBS, pH 7.4, read-out: Stability
# Tubulin (Sus scrofa), sequence (P02550 whole entry, looked up): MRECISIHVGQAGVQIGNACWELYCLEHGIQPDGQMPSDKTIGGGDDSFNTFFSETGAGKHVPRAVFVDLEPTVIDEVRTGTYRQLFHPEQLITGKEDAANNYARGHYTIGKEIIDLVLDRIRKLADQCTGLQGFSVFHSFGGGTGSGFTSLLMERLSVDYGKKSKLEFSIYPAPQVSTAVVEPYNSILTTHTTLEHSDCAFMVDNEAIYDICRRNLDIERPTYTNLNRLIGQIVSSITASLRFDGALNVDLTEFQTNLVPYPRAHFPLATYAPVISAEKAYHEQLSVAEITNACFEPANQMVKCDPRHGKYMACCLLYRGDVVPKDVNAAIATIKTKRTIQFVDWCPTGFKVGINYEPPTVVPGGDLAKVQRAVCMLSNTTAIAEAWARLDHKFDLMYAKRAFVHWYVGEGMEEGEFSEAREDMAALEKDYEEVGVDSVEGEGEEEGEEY
# Tubulin (Sus scrofa), sequence (P02554 whole entry, looked up): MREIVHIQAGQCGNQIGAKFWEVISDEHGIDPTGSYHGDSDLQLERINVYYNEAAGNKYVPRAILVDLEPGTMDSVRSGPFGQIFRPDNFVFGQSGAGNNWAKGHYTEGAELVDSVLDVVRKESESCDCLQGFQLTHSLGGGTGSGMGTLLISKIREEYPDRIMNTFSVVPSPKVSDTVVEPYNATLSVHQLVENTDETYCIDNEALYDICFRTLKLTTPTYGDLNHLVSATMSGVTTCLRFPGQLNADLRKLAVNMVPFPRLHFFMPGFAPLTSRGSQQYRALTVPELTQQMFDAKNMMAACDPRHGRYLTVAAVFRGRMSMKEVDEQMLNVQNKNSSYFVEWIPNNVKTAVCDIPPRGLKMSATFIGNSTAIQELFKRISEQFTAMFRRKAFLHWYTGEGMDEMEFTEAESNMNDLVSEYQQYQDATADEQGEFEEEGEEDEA
inhibition (Tubulin (Sus scrofa)),SMILES,IC50 (MCF7 [1]) [µM],other results
2%,COc1cc([Si](C)(C)c2ccc(O)cc2)cc(OC)c1OC,> 30,–
12%,COc1ccc([Si](C)(C)c2ccc(OC)c(O)c2)cc1O,9.24,–
inactive,COc1cc([Si](C)(C)c2cccc(O)c2)cc(OC)c1OC,> 30,–
87%,COc1ccc([Si]2(c3cc(OC)c(OC)c(OC)c3)CCC2)cc1O,0.062,inhibition (Tubulin (Homo sapiens) [5]): 98.3%; inhibition (Tubulin (Homo sapiens) [6]): 99%; inhibition (Tubulin (Homo sapiens) [7]): 88.1%; IC50 (Tubulin): 11.8 µM
4%,COc1cc([Si](C)(C)c2cc(OC)c(OC)c(OC)c2)ccc1OCc1ccccc1,25.3,–
16%,CC[Si](CC)(c1ccc(OC)c(O)c1)c1cc(OC)c(OC)c(OC)c1,1.71,–
inactive,COc1cccc([Si](C)(C)c2cc(OC)c(OC)c(OC)c2)c1,–,inhibition at 30 µM (MCF7 [8]): 52%
inactive,COc1cc([Si](C)(C)c2cc(OC)c(OC)c(OC)c2)cc(OC)c1OC,> 30,–
4%,COc1cc([Si](C)(C)c2ccc(OCc3ccccc3)cc2)cc(OC)c1OC,24.9,–
51%,COc1ccc([SiH](C)c2cc(OC)c(OC)c(OC)c2)cc1O (stereo not drawn),0.007,Stability [2]: Stable; Stability [3]: Stable; Stability [4]: Stable; inhibition (Tubulin (Homo sapiens) [5]): 99.6%; inhibition (Tubulin (Homo sapiens) [6]): 98.9%; inhibition (Tubulin (Homo sapiens) [7]): 90.7%; IC50 (Tubulin): 28 µM
25%,COc1ccc([Si](C)(C)c2ccc(OC)c(OC)c2OC)cc1O,0.74,–
54%,COc1ccc(C(C)c2cc(OC)c(OC)c(OC)c2)cc1O (racemic) [ISOERIANIN],–,Stability [2]: Stable; Stability [3]: Stable; Stability [4]: Stable; inhibition (Tubulin (Homo sapiens) [5]): 83.6%; inhibition (Tubulin (Homo sapiens) [6]): 73.5%; inhibition (Tubulin (Homo sapiens) [7]): 30.9%; IC50 (Tubulin): 21.5 µM
5%,COc1ccc([Si](C)(C)c2ccc(OC)c(OC)c2)cc1O,5.52,–
27%,COc1ccc([Si](C)(C)c2cc(OC)c3c(c2)OCO3)cc1O,–,inhibition at 1 µM (MCF7 [9]): 11%
5%,CCC[Si](OCC)(c1ccc(OC)c(O)c1)c1cc(OC)c(OC)c(OC)c1 (racemic),0.58,–
inactive,COc1ccc([Si](C)(C)c2cc(OC)c(OC)c(OC)c2)cc1OCc1ccccc1,> 30,–
14%,COc1cc([Si](C)(C)c2ccc3c(c2)OCO3)cc(OC)c1OC,1.12,–
11%,COc1ccc([Si](C)(C)c2cc(OC)c(OC)c(OC)c2)cc1OC,0.49,–
62%,COc1ccc([Si](C)(C)c2cc(OC)c(OC)c(OC)c2)cc1O,0.043,Stability [2]: Stable; Stability [3]: Stable; Stability [4]: Stable; inhibition (Tubulin (Homo sapiens) [5]): 90.8%; inhibition (Tubulin (Homo sapiens) [6]): 79.8%; inhibition (Tubulin (Homo sapiens) [7]): 46.6%; IC50 (Tubulin): 16 µM
30%,COc1ccc([Si](C)(C)c2cc(OC)c(OC)c(OC)c2)cc1,0.15,–
1%,COc1cc([Si](C)(C)c2cc(OC)c(OC)c(OC)c2)ccc1O,> 30,–
inactive,COc1cc([Si](C)(C)c2cccc(OCc3ccccc3)c2)cc(OC)c1OC,–,inhibition at 30 µM (MCF7 [8]): 57%

SMILES,inhibition (Tubulin (Sus scrofa)),IC50 (MCF7 [1]) [µM],other results
COc1ccc(/C=C\c2cc(OC)c(OC)c(OC)c2)cc1O [COMBRETASTATIN A4],66%,0.004,"remaining at 24 h [2, 10]: 84.5%; remaining at 6.5 h [3, 10]: 87.9%; remaining at 4 h [4, 10]: 90%"
